# Data: ChEMBL document CHEMBL1126633, “Prodrugs of doxorubicin and melphalan and their activation by a monoclonal antibody-penicillin-G amidase conjugate” (J Med Chem, 1993)
# How the values were obtained:
# Assay type in all cases: functional, cell-based
# [1] = tested on: H2981 cell line; test: Inhibition of [3H]thymidine incorporation in human lung adenocarcinoma cells in the presence of PGA enzyme
# Summary of the method: (§1)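 H2981 human lung adenocarcinoma cells (10^7 cells/0.2 mL in IMDM with 10% FBS) were exposed to compound with or without added PGA at 37 °C for 4 h, then washed and counted. Triplicates were plated at 10^5 cells/mL, grown 24 h, and pulsed 24 h with [3H]thymidine (1 µCi/well). IC50 is the concentration giving 50% inhibition of incorporation.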
# [2] = tested on: H2981 cell line; test: Inhibition of [3H]thymidine incorporation in human lung adenocarcinoma cells in the absence of PGA enzyme; details: H2981, 4 h; summary of the method: as §1
# [3] = tested on: H2981 cell line; test: Inhibition of [3H]thymidine incorporation in human lung adenocarcinoma cells in the absence of PGA enzyme (compound + 10 micro g/mL calf intestine alkaline phosphatase); details: H2981, 4 h
# Summary of the method: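 H2981 cells in IMDM with 10% FBS were exposed to compound without PGA for 4 h at 37 °C. Calf intestinal alkaline phosphatase was added to the incubation at 10 µg/mL. Cells were then washed, plated in triplicate at 10^5 cells/mL, grown 24 h and pulsed 24 h with [3H]thymidine (1 µCi/well). IC50 is the concentration giving 50% inhibition of incorporation.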
Compound,"IC50 ([1]; Homo sapiens, H2981, 4 h) [µM]",IC50 [2] [µM],IC50 ([1]; h2981) [µM],IC50 [3] [µM]
COc1cccc2c1C(=O)c1c(O)c3c(c(O)c1C2=O)C[C@@](O)(C(=O)CO)C[C@@H]3OC1CC(NC(=O)Cc2ccc(N)cc2)C(O)C(C)O1 (some centres not stated),10,> 1000,–,–
O=C(Cc1ccccc1)NC(Cc1ccc(N(CCCl)CCCl)cc1)C(=O)O (configuration not stated),5,100,–,–
COc1cccc2c1C(=O)c1c(O)c3c(c(O)c1C2=O)C[C@@](O)(C(=O)CO)C[C@@H]3OC1CC(NC(=O)Cc2ccc(OP(=O)(O)O)cc2)C(O)C(C)O1 (stereo in doubt; 4),–,> 1000,4,–
COc1cccc2c1C(=O)c1c(O)c3c(c(O)c1C2=O)C[C@@](O)(C(=O)CO)C[C@@H]3O[C@H]1C[C@H](N)[C@H](O)[C@H](C)O1 [DOXORUBICIN],–,0.7,–,–
N[C@@H](Cc1ccc(N(CCCl)CCCl)cc1)C(=O)O [MELPHALAN],–,5,–,–
COc1cccc2c1C(=O)c1c(O)c3c(c(O)c1C2=O)C[C@@](O)(C(=O)CO)C[C@@H]3OC1CC(NC(=O)Cc2ccc(OP(=O)(O)O)cc2)C(O)C(C)O1 (stereo in doubt),–,–,0.7,> 1000
COc1cccc2c1C(=O)c1c(O)c3c(c(O)c1C2=O)C[C@@](O)(C(=O)CO)C[C@@H]3OC1CC(NC(=O)Cc2ccccc2)C(O)C(C)O1 (some centres not stated),0.2,2,–,–
